Active and inactive are the calls of the source. The calls are words filed in the database; no cut-off is given here.
Key:
Histone deacetylase 1 [1] = biological target: T1, Histone deacetylase 1 (Homo sapiens, UniProt Q13547); test: Inhibition of HDAC1 (unknown origin) after 60 mins by MALDI mass spectrometry
[2] = biological target: T2, Histone deacetylase 8 (Homo sapiens) (UniProt Q9BY41); test: Inhibition of His-tagged HDAC8 (unknown origin) expressed in Escherichia coli BL21(DE3) at 10 uM after 60 mins by MALDI mass spectrometry
T2 sequence (whole entry): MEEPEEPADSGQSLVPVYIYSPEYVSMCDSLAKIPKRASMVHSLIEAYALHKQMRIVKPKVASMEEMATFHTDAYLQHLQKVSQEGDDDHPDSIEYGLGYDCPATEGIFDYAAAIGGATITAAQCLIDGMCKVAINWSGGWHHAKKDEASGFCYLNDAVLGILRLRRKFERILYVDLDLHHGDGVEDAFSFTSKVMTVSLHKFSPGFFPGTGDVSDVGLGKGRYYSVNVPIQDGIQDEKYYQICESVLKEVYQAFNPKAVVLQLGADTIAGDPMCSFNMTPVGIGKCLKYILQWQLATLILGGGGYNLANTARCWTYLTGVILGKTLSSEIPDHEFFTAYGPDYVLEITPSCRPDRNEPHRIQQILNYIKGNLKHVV
How it was run: (§1)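 Enzyme (250 nM) was incubated with inhibitor for 60 min at 37 °C in Tris-HCl pH 8.0 buffer containing NaCl, KCl, MgCl2 and BSA. Substrates were GRK(ac)FGC for HDAC1/HDAC8 and GRK(ac)YGC for HDAC6. Reactions were TSA-quenched, immobilized on maleimide SAMs and read by MALDI (SAMDI); deacetylation was taken as the product fraction.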

[3] = biological target: T3, Protein deacetylase HDAC6 (Homo sapiens) (UniProt Q9UBN7); test: Inhibition of His-tagged HDAC6 (unknown origin) expressed in Escherichia coli BL21(DE3) at 10 uM after 60 mins by MALDI mass spectrometry
T3 sequence (whole entry): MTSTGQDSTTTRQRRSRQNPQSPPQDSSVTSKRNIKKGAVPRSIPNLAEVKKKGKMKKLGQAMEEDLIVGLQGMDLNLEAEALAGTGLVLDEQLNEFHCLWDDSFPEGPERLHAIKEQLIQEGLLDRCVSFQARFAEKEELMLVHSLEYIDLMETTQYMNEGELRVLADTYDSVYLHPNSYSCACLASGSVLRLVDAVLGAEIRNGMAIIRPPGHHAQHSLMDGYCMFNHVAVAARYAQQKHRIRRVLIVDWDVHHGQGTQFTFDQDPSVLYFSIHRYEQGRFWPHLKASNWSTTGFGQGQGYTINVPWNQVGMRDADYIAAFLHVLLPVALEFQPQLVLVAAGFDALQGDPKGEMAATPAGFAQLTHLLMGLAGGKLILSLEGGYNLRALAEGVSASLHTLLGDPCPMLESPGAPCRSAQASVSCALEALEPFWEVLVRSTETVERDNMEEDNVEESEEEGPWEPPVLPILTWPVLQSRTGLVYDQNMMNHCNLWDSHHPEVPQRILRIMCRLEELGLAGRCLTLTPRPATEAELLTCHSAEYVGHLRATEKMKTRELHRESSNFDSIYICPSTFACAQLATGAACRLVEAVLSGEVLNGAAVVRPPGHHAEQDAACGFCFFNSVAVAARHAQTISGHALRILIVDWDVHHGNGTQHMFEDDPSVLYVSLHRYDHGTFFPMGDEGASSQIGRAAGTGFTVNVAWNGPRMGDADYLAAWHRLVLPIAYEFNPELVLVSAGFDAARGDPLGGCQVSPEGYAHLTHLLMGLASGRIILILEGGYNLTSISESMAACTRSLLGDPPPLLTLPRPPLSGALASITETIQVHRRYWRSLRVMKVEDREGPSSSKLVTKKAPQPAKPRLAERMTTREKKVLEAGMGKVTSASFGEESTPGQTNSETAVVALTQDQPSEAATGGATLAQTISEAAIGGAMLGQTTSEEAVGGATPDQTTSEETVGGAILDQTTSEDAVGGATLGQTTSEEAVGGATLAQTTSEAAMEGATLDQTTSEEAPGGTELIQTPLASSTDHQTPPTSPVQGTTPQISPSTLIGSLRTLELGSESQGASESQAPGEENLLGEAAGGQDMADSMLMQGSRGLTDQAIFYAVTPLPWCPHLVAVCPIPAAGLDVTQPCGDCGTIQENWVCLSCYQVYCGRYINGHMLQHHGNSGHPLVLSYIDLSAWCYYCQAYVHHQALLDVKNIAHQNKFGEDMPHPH
How it was run: as §1

[4] = biological target: T4, Protein deacetylase HDAC6 (Homo sapiens, UniProt Q9UBN7); test: Inhibition of HDAC6 (unknown origin) after 60 mins by MALDI mass spectrometry
T4 sequence (Q9UBN7 whole entry): T3 sequence (whole entry)

A549 = test: Cytotoxicity against human A549 cells at 100 uM after 72 hrs by MTS assay; assay type: functional; settings: A549, 72 h
How it was run: (§2)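 Cells kept in folate-free RPMI with 10% FBS and 1% pen/strep (KB, HeLa) or DMEM with 10% FBS and 1% pen/strep (A549). For the assay, cells were plated in folate-free RPMI for 24 h, then drug-treated for 72 h at 0.1% DMSO. Viability was read by MTS. Mean ± SD from at least 2 independent triplicate experiments.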

[5] = biological target: T3, Protein deacetylase HDAC6 (Homo sapiens); test: Inhibition of HDAC6 in human KB cells assessed as increase in tubulin acetylation at >= IC50 after 4 hrs by Western blotting analysis; assay type: cell-based
How it was run: (§3)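 KB cells were plated for 24 h, then compound-treated for 4 h (tubulin acetylation) or 24 h (histone H4 acetylation). Cells were PBS-washed and lysed in CelLytic M with protease inhibitor cocktail. Protein was Bradford-quantified and equal amounts were resolved by SDS-PAGE at 100 V. Detection used IRDye680 and IRDye800 secondary antibodies.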

KB [6] = test: Cytotoxicity against human KB cells after 72 hrs by MTS assay; assay type: functional, cell-based
Histone deacetylase 8 = biological target: T5, Histone deacetylase 8 (Homo sapiens, UniProt Q9BY41); test: Inhibition of His-tagged HDAC8 (unknown origin) expressed in Escherichia coli BL21(DE3) after 60 mins by MALDI mass spectrometry
T5 sequence (Q9BY41 whole entry): T2 sequence (whole entry)

HeLa [7] = test: Cytotoxicity against human HeLa cells at 100 uM after 72 hrs by MTS assay; assay type: functional
How it was run: as §2

KB [8] = test: Cytotoxicity against human KB cells at 100 uM after 72 hrs by MTS assay; assay type: functional
How it was run: as §2

Histone deacetylase 1 [9] = biological target: T1, Histone deacetylase 1; test: Inhibition of His-tagged HDAC1 (unknown origin) expressed in Escherichia coli BL21(DE3) at 10 uM after 60 mins by MALDI mass spectrometry
How it was run: as §1

Homo sapiens [10] = species on record: Homo sapiens; test: Selectivity ratio of IC50 for His-tagged HDAC8 (unknown origin) to IC50 for His-tagged HDAC6 (unknown origin)
How it was run: as §1

Homo sapiens [11] = species on record: Homo sapiens; test: Selectivity ratio of IC50 for His-tagged HDAC1 (unknown origin) to IC50 for His-tagged HDAC6 (unknown origin)
How it was run: as §1

[12] = biological target: T3, Protein deacetylase HDAC6 (Homo sapiens); test: Inhibition of HDAC6 in human KB cells assessed as increase in tubulin acetylation at 100 uM after 4 hrs by Western blotting analysis; assay type: cell-based
How it was run: as §3

KB [13] = test: Cytotoxicity against human KB cells at 25 uM after 72 hrs by MTS assay in presence of folic acid
HeLa [14] = test: Cytotoxicity against human HeLa cells after 72 hrs by MTS assay; assay type: functional, cell-based

T1 sequence (Q13547 whole entry): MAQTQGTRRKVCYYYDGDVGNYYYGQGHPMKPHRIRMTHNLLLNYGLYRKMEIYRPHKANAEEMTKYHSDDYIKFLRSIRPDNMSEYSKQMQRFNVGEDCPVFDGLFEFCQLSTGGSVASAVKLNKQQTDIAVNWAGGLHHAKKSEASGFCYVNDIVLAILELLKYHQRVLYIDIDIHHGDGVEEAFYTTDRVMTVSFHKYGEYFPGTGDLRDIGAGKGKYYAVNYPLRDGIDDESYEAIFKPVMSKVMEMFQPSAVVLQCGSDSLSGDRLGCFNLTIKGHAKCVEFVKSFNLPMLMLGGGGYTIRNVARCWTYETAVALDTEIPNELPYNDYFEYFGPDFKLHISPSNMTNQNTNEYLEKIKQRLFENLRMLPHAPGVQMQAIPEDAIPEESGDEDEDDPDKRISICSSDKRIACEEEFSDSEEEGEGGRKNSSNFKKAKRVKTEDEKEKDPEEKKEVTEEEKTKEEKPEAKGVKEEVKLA

SMILES | IC50 (Histone deacetylase 1 [1]) [nM] | inhibition [2] [%] | IC50 [4] [nM] | IC50 (Histone deacetylase 8) [nM] | inhibition at 100 µM (HeLa [7]) [%] | inhibition at 100 µM (KB [8]) [%] | further results
Nc1nc2ncc(CNc3ccc(C(=O)NCCCCCCC(=O)NO)cc3)nc2c(=O)[nH]1 | 23.4 | – | 12.2 | 1060 | 34 | – | inhibition at 100 µM (A549): < 20%; Activity [5]: Active; IC50 (KB [6]): 53700 nM
Nc1nc2ncc(CNc3ccc(C(=O)NCCCCCC(=O)NO)cc3)nc2c(=O)[nH]1 | 79.6 | 41 | 43.6 | – | < 20 | 25 | –
Nc1nc2ncc(CNc3ccc(C(=O)NCCCC(=O)NO)cc3)nc2c(=O)[nH]1 | – | 25 | 1460 | – | < 20 | < 20 | inhibition (Histone deacetylase 1 [9]): 22.1%
Nc1nc2ncc(CNc3ccc(C(=O)N[C@@H](CCC(=O)NCCCCCCCC(=O)Nc4cc(-c5cccs5)ccc4N)C(=O)O)cc3)nc2c(=O)[nH]1 | 287 | – | – | 10000 | – | – | inhibition [3]: < 20%
Nc1nc2ncc(CNc3ccc(C(=O)N[C@@H](CCC(=O)NCCCCCCC(=O)NO)C(=O)O)cc3)nc2c(=O)[nH]1 | 1770 | – | 132 | 2390 | < 20 | < 20 | –
Nc1nc2ncc(CNc3ccc(C(=O)NCCCCC(=O)NO)cc3)nc2c(=O)[nH]1 | 6150 | 39 | 212 | – | < 20 | < 20 | –
Nc1nc2ncc(CNc3ccc(C(=O)NCCCCCCCCCC(=O)NO)cc3)nc2c(=O)[nH]1 | – | 40 | 476 | – | 36 | 47 | inhibition (Histone deacetylase 1 [9]): 53%
Nc1nc2ncc(CNc3ccc(C(=O)NO)cc3)nc2c(=O)[nH]1 | 2390 | – | 17.6 | 581 | – | – | Ratio IC50 (Homo sapiens [10]): 32; Ratio IC50 (Homo sapiens [11]): 130; Activity [12]: Active
Nc1nc2ncc(CNc3ccc(C(=O)N[C@@H](CCC(=O)NO)C(=O)O)cc3)nc2c(=O)[nH]1 | – | < 20 | – | – | – | – | inhibition (Histone deacetylase 1 [9]): < 20%; inhibition [3]: < 20%
CC(=O)Nc1ccc(C(=O)Nc2cc(-c3cccs3)ccc2N)cc1 | – | – | – | – | – | – | IC50 (KB [6]): 5270 nM
Nc1nc2ncc(CNc3ccc(C(=O)NCCCCCCCC(=O)NO)cc3)nc2c(=O)[nH]1 | 16.1 | – | 55.4 | 9380 | – | – | Activity (KB [13]): inactive; inhibition at 100 µM (A549): < 20%; Activity [5]: Active; IC50 (HeLa [14]): 56600 nM; IC50 (KB [6]): 30300 nM
Nc1nc2ncc(CNc3ccc(C(=O)NCCCCCCCCC(=O)NO)cc3)nc2c(=O)[nH]1 | 524 | – | 10.2 | 7590 | 35 | 33 | –

Now from value to compound, other results behind:

IC50 (Histone deacetylase 1 [1]) [nM] | inhibition [2] [%] | IC50 [4] [nM] | IC50 (Histone deacetylase 8) [nM] | SMILES | inhibition at 100 µM (HeLa [7]) [%] | inhibition at 100 µM (KB [8]) [%] | further results
435 | < 20 | – | – | Nc1nc2ncc(CNc3ccc(C(=O)N[C@@H](CCC(=O)NCCCCCCC(=O)Nc4cc(-c5cccs5)ccc4N)C(=O)O)cc3)nc2c(=O)[nH]1 | – | – | inhibition [3]: < 20%
2760 | – | 179 | 1560 | Nc1nc2ncc(CNc3ccc(C(=O)N[C@@H](CCC(=O)NCCCCCCCCC(=O)NO)C(=O)O)cc3)nc2c(=O)[nH]1 | – | – | –
– | 40 | 8050 | – | Nc1nc2ncc(CNc3ccc(C(=O)N[C@@H](CCC(=O)NCCCC(=O)NO)C(=O)O)cc3)nc2c(=O)[nH]1 | – | – | inhibition (Histone deacetylase 1 [9]): < 20%
2940 | 23 | – | – | Nc1nc2ncc(CNc3ccc(C(=O)N[C@@H](CCC(=O)NCCCC(=O)Nc4cc(-c5cccs5)ccc4N)C(=O)O)cc3)nc2c(=O)[nH]1 | – | – | inhibition [3]: 22.8%
1800 | – | 193 | 2370 | Nc1nc2ncc(CNc3ccc(C(=O)N[C@@H](CCC(=O)NCCCCCCCC(=O)NO)C(=O)O)cc3)nc2c(=O)[nH]1 | < 20 | < 20 | –
309 | < 20 | – | – | Nc1nc2ncc(CNc3ccc(C(=O)N[C@@H](CCC(=O)NCCCCCCCCC(=O)Nc4cc(-c5cccs5)ccc4N)C(=O)O)cc3)nc2c(=O)[nH]1 | – | – | inhibition [3]: < 20%

Source: ChEMBL document CHEMBL3414552, “Design and structure activity relationship of tumor-homing histone deacetylase inhibitors conjugated to folic and pteroic acids” (Eur J Med Chem, 2015)
